Reference: ChEMBL document CHEMBL3286129, “Optimization of peptidomimetic boronates bearing a P3 bicyclic scaffold as proteasome inhibitors” (Eur J Med Chem, 2014)
The source made the active and inactive calls. No cut-off for these calls is given here.

What was measured:
[1] = molecular target: Proteasome Macropain subunit (Homo sapiens) (UniProt P49721); assay: Inhibition of trypsin-like activity of 20S proteasome in human erythrocytes using Boc-Leu-Arg-Arg-AMC as substrate by fluorescence assay; type: cell-based
Chain of Proteasome Macropain subunit (Homo sapiens) (P49721 whole entry): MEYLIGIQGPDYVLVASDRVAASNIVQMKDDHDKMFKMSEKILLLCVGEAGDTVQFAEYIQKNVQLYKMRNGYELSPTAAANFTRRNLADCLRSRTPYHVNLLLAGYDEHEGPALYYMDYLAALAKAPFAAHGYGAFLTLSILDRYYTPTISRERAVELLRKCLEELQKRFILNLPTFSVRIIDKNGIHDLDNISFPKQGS
Procedure, shortened: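 Human 20S proteasome 0.0025 mg/mL at 30 °C in 50 mM Tris pH 7.4, 50 mM NaCl, 0.5 mM EDTA, 0.03% SDS, 7.5% DMSO. Varied inhibitor concentrations; AMC release monitored continuously for 10 min, ex 380/em 460 nm. Ki derived from progress-curve IC50 fit.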

Chymotrypsinogen A = Chymotrypsinogen A (Bos taurus, UniProt P00766); assay: Inhibition of bovine pancreatic alpha-chymotrypsin using Suc-Leu-Leu-Val-Tyr-AMC as substrate by fluorescence assay
Procedure, shortened: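 Enzyme incubated at 20 °C in 50 mM Tris pH 8.0, 100 mM NaCl, 5 mM EDTA, 7.5% DMSO with varied inhibitor concentrations. Substrate hydrolysis followed for 10 min. Ki from progress curves; mean of three determinations.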

[2] = Cytotoxicity against human melanoma cells assessed as cell growth at 10 uM relative to control; type: functional; conditions: read-out: Activity
Procedure, shortened: (§1)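 Single-concentration screen against a panel of human cancer cell lines. Each value is the mean percent growth across the cell lines of that tumour subpanel.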

[3] = Cytotoxicity against human breast cancer cells assessed as cell growth at 10 uM relative to control; type: functional; conditions: Cancer cell lines, read-out: Activity; procedure, shortened: as §1
[4] = Cytotoxicity against human ovarian cancer cells assessed as cell growth at 10 uM relative to control; type: functional; conditions: Cancer cell lines, read-out: Activity; procedure, shortened: as §1
[5] = Cytotoxicity against human leukemia cells assessed as cell growth at 10 uM relative to control; type: functional; conditions: read-out: Activity; procedure, shortened: as §1
[6] = molecular target: T1, Proteasome Macropain subunit MB1 (Homo sapiens) (UniProt P28074); assay: Inhibition of chymotrypsin-like activity of 20S proteasome in human erythrocytes using Suc-Leu-Leu-Val-Tyr-AMC as substrate at 20 uM by fluorescence assay relative to control
T1 sequence (whole entry): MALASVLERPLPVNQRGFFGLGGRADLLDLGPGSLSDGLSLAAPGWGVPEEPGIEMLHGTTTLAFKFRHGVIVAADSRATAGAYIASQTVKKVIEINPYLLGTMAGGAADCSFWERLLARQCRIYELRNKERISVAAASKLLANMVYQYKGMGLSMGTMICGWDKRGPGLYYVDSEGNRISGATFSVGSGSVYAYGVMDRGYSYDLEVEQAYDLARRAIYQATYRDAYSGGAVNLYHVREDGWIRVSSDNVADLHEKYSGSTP
Procedure, shortened: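 Single inhibitor concentration, equivalent DMSO as negative control. AMC fluorescence read at ex 380/em 460 nm; percent inhibition of ChT-L activity.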

[7] = Cytotoxicity against human prostate cancer cells assessed as cell growth at 10 uM relative to control; type: functional; conditions: Cancer cell lines, read-out: Activity; procedure, shortened: as §1
[8] = Cytotoxicity against human NSCLC cells assessed as cell growth at 10 uM relative to control; type: functional; conditions: read-out: Activity; procedure, shortened: as §1
[9] = Cytotoxicity against human colon cancer cells assessed as cell growth at 10 uM relative to control; type: functional; conditions: Cancer cell lines, read-out: Activity; procedure, shortened: as §1
[10] = Cytotoxicity against human CNSC cells assessed as cell growth at 10 uM relative to control; type: functional; conditions: read-out: Activity; procedure, shortened: as §1
[11] = Cytotoxicity against human renal cancer cells assessed as cell growth at 10 uM relative to control; type: functional; conditions: Cancer cell lines, read-out: Activity; procedure, shortened: as §1
[12] = molecular target: T2, Proteasome Macropain subunit MB1 (Homo sapiens, UniProt P28074); assay: Inhibition of chymotrypsin-like activity of 20S proteasome in human erythrocytes using Suc-Leu-Leu-Val-Tyr-AMC as substrate by fluorescence assay; conditions: read-out: Ki
T2 sequence (P28074 whole entry): T1 sequence (whole entry)

Row | SMILES | inhibition [1] | Ki (Chymotrypsinogen A) | growth at 10 µM [2] [%] | growth at 10 µM [3] [%] | growth at 10 µM [4] [%] | growth at 10 µM [5] [%] | inhibition [6] [%] | growth at 10 µM [7] [%] | growth at 10 µM [8] [%] | growth at 10 µM [9] [%] | growth at 10 µM [10] [%] | growth at 10 µM [11] [%] | Ki (Chymotrypsinogen A; read-out: Ki) [µM] | Ki [12] [µM]
1 | CC(C)C[C@H](NC(=O)Cn1ccc2ncccc2c1=O)B(O)O | inactive | Not Active | – | – | – | – | – | – | – | – | – | – | – | –
2 | CC(C)C[C@H](NC(=O)Cn1ccc2ccccc2c1=O)B(O)O | inactive | – | 43.5 | 51.3 | 86.7 | 23.1 | > 40 | 80.2 | 75.6 | 57.9 | 71 | 39.8 | 9.11 | 0.49
3 | CC(C)C[C@H](NC(=O)Cn1cc(Br)c2ncccc2c1=O)B(O)O | inactive | Not Active | – | – | – | – | – | – | – | – | – | – | – | –
